This note sets out measurements from ChEMBL document CHEMBL4325910, “Design and synthesis of rosiglitazone-ferulic acid-nitric oxide donor trihybrids for improving glucose tolerance” (Eur J Med Chem, 2019).

Active and inactive are the calls of the source. The calls are words filed in the database; no cut-off is given here.

Data set [1] deals with L02. The data set can be described thus: Inhibition of cellular glucose output in dexamethasone-induced insulin resistant human L02 cells assessed as insulin-stimulated glucose uptake at 10 uM preincubated for 24 hrs followed by insulin stimulation measured after 24 hrs by glucose oxidase method (reference value: 4.5 +/- 0.7%). The format is functional. Also noted: scale not given: the % may be the effect or the level left.

The target in data set [2] is T1, Aquaporin-2 (Homo sapiens, UniProt P41181).
T1 sequence (P41181 whole entry): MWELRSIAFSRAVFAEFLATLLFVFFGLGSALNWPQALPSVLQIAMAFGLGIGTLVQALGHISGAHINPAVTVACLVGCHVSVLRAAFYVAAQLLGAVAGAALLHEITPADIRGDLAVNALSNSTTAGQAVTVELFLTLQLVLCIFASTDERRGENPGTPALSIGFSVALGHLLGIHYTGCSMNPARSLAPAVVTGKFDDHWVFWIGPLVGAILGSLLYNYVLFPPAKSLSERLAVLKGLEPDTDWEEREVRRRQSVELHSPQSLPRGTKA
The data set can be described thus: Induction of membrane translocation of biotinylated human AQP2 expressed in rat IMCD cells at 100 uM after 30 mins by Western blot analysis. Type of data set: cell-based. The note with it: 0.5 h. An outline of the steps: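 Human AQP2-transfected primary rat IMCD cells were treated for 30 min. Surface proteins were biotinylated with sulfo-NHS-LC-biotin (3 mg/mL, 60 min, 4 °C), then cells lysed in 1% NP-40 and pulled down overnight on streptavidin beads. Biotinylated and total AQP2 (30 μg/lane) were blotted with anti-AQP2 and quantified by densitometry as the biotinylated/total ratio. Three experiments, mean ± SD.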

Data set [3] has as its target T1, Aquaporin-2. The data set can be described thus: Induction of membrane translocation of biotinylated human AQP2 expressed in rat IMCD cells at 100 uM after 30 mins by FITC-staining based confocal fluorescence microscopic analysis. The format is cell-based. Particulars: 0.5 h. In a few lines:
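Primary SD rat IMCD cells, day 5, were transfected with a human AQP2 plasmid (5 h, serum-free) and cultured 48 h. They were treated for 30 min, with 0.1% DMSO as vehicle and forskolin 100 μM as reference. Cells were fixed in paraformaldehyde, permeabilized with Triton X-100 and quenched with H2O2/methanol. They were stained with FITC-anti-AQP2 and imaged by confocal microscopy.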

Data set [4] concerns 3T3-L1. Briefly: Induction of insulin-stimulated 2-NBDG uptake in TNF-alpha-induced insulin resistant mouse 3T3L1 cells at 10 uM preincubated for 48 hrs followed by 2-NBDG addition measured after 30 mins in presence of insulin by fluorescence assay. The format is functional, cell-based. In a few lines:
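Day-8 differentiated 3T3-L1 adipocytes received TNF-α (4 ng/mL) daily for 4 days. They were pretreated in triplicate for 48 h (C-PTIO 20 μM where indicated), then given 100 μM 2-NBDG at 37 °C for 30 min in the dark, with or without insulin. After KRP washes, fluorescence was read at Ex/Em 485/515 nm. Three experiments, mean ± SD.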

As to `COc1cc(/C=C/C(=O)OCCCO[N+](=O)[O-])ccc1OC(=O)OCN1C(=O)SC(Cc2ccc(OCCN(C)c3ccccn3)cc2)C1=O` (centres undefined), in data set [1], the Activity is 9.6%.
The same measure, in the same setting: the figure for `COc1cc(/C=C/C(=O)OCCCCCO[N+](=O)[O-])ccc1OC(=O)OCN1C(=O)SC(Cc2ccc(OCCN(C)c3ccccn3)cc2)C1=O` (centres undefined) is 7.1%; for `COc1cc(/C=C/C(=O)OCCCCCO[N+](=O)[O-])ccc1OC(=O)CCC(=O)OCN1C(=O)SC(Cc2ccc(OCCN(C)c3ccccn3)cc2)C1=O` (centres undefined) it is 10.1%.
For the compound `C=C[C@@]1(C)CC(=O)[C@]2(O)[C@@]3(C)[C@@H](O)CCC(C)(C)[C@@H]3[C@H](O)[C@H](OC(C)=O)[C@@]2(C)O1` [COLFORSIN], the result in data set [2] and in data set [3] was Active.
With `COC(=O)/C=C/c1ccc(O)c(OC)c1`, the result in data set [4] was Active.
On to `COc1cc(/C=C/C(=O)OCCCCO[N+](=O)[O-])ccc1OC(=O)OCN1C(=O)SC(Cc2ccc(OCCN(C)c3ccccn3)cc2)C1=O` (centres undefined), for which the Activity in data set [1] is 12.2%. Moreover, the outcome in data set [4] was Active.
`COc1cc(/C=C/C(=O)OCCCCO[N+](=O)[O-])ccc1OC(=O)CCC(=O)OCN1C(=O)SC(Cc2ccc(OCCN(C)c3ccccn3)cc2)C1=O` (centres undefined): the Activity in data set [1] came to 7.8%.
On to `COc1cc(/C=C/C(=O)OCN2C(=O)SC(Cc3ccc(OCCN(C)c4ccccn4)cc3)C2=O)ccc1OCCCCO[N+](=O)[O-]` (centres undefined), for which, in data set [1], the Activity is reported as 11.1%. Besides, the result in data set [4] was inactive.
For `COc1cc(/C=C/C(=O)OCCCCCCO[N+](=O)[O-])ccc1OC(=O)CCC(=O)OCN1C(=O)SC(Cc2ccc(OCCN(C)c3ccccn3)cc2)C1=O` (centres undefined), the Activity in data set [1] came to 6.8%.
Take `COC(=O)/C=C/c1ccc(OC(=O)OCN2C(=O)SC(Cc3ccc(OCCN(C)c4ccccn4)cc3)C2=O)c(OC)c1` (centres undefined): in data set [4], the outcome was Active.
On to `COc1cc(/C=C/C(=O)OCN2C(=O)SC(Cc3ccc(OCCN(C)c4ccccn4)cc3)C2=O)ccc1OCCCCCO[N+](=O)[O-]` (centres undefined), for which the Activity in data set [1] is on record as 7.1%.
`COc1cc(/C=C/C(=O)OCN2C(=O)SC(Cc3ccc(OCCN(C)c4ccccn4)cc3)C2=O)ccc1OCCCO[N+](=O)[O-]` (centres undefined): in data set [1], the Activity stood at 11.5%. Also, in data set [4], the result was inactive.
`COc1cc(/C=C/C(=O)OCN2C(=O)SC(Cc3ccc(OCCN(C)c4ccccn4)cc3)C2=O)ccc1OCCCCCCO[N+](=O)[O-]` (centres undefined): in data set [1], the Activity was 8.5%.
On the same count and under the same terms, the figure for `COc1cc(/C=C/C(=O)OCCCO[N+](=O)[O-])ccc1OC(=O)CCC(=O)OCN1C(=O)SC(Cc2ccc(OCCN(C)c3ccccn3)cc2)C1=O` (centres undefined) is 10%; for `COc1cc(/C=C/C(=O)OCCCCCCO[N+](=O)[O-])ccc1OC(=O)OCN1C(=O)SC(Cc2ccc(OCCN(C)c3ccccn3)cc2)C1=O` (centres undefined) it is 8%.
